How the values were obtained:
[1] = Urinary PK, MAD period day 10; type: in vivo, human; settings: day 10, across all doses
How it was run: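 During the MAD period, urine was collected on day −1 (0–24 h) and day 10 (0–12 h and 12–24 h), with LLOQ 1 ng/mL. Renal clearance and unchanged drug recovered in urine were summarized descriptively as geometric mean (CV), by dose group and for the Japanese 400 mg q.d. cohort.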

[2] = test system: sodium/Na+ taurocholate co‐transporting polypeptide; settings: cited from earlier work
[3] = test system: OCT2; settings: cited from earlier work
[4] = Treatment-emergent adverse events, SAD period; type: in vivo, human
How it was run: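 Double-blind, placebo-controlled study in healthy men and nonchildbearing women aged 18–55 y. The SAD period gave one fasted oral dose; the MAD period gave fed dosing q.d. for 10 days, plus a separate b.i.d. cohort. TEAEs, serious AEs and discontinuation AEs were monitored ≥28 days after the last dose. Vital signs, physical exam, 12-lead ECG, hematology, clinical chemistry and urinalysis were also recorded. Data summarized descriptively.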

- dose recovered unchanged in urine [1]: < 1.5%
Structure (SMILES): Cn1cc(-c2cn3nccc3c(-c3cnn([C@]4(CC#N)C[C@@H](C#N)C4)c3)n2)cn1 [PF‐06826647]
- inhibition of sodium/Na+ taurocholate co‐transporting polypeptide [2]: minimal inhibition
- inhibition of transporter protein OCT2 [3]: minimal inhibition
- AEs ([4]; SAD 3 mg (n = 6)): 0 n
- AEs leading to study drug dose reduction or interruption ([4]; SAD 3 mg (n = 6)): 0 n
- Participants with AEs ([4]; SAD 3 mg (n = 6)): 0 n (%)
- Participants with TEAEs: Alanine aminotransferase increased ([4]; SAD 3 mg (n = 6)): 0 n (%)
- Participants with TEAEs: Aspartate aminotransferase increased ([4]; SAD 3 mg (n = 6)): 0 n (%)
- Participants with TEAEs: Edema ([4]; SAD 3 mg (n = 6)): 0 n (%)
- Participants with TEAEs: Face edema ([4]; SAD 3 mg (n = 6)): 0 n (%)
- Participants with TEAEs: Gastrointestinal disorders (SOC) ([4]; SAD 3 mg (n = 6)): 0 n (%)
- Participants with TEAEs: General disorders and administration site conditions (SOC) ([4]; SAD 3 mg (n = 6)): 0 n (%)
- Participants with TEAEs: Headache ([4]; SAD 3 mg (n = 6)): 0 n (%)
- Participants with TEAEs: Injury, poisoning, and procedural complications (SOC) ([4]; SAD 3 mg (n = 6)): 0 n (%)
- Participants with TEAEs: Investigations (SOC) ([4]; SAD 3 mg (n = 6)): 0 n (%)
- Participants with TEAEs: Nausea ([4]; SAD 3 mg (n = 6)): 0 n (%)
- Participants with TEAEs: Nervous system disorders (SOC) ([4]; SAD 3 mg (n = 6)): 0 n (%)
- Participants with TEAEs: Periorbital hematoma ([4]; SAD 3 mg (n = 6)): 0 n (%)
- Participants with TEAEs: Periorbital hemorrhage ([4]; SAD 3 mg (n = 6)): 0 n (%)
- Participants with TEAEs: Peripheral swelling ([4]; SAD 3 mg (n = 6)): 0 n (%)
- Participants with TEAEs: Pruritus ([4]; SAD 3 mg (n = 6)): 0 n (%)
- Participants with TEAEs: Rash ([4]; SAD 3 mg (n = 6)): 0 n (%)
- Participants with TEAEs: Skin and subcutaneous tissue disorders (SOC) ([4]; SAD 3 mg (n = 6)): 0 n (%)
- Participants with TEAEs: Urticaria ([4]; SAD 3 mg (n = 6)): 0 n (%)
- SAEs ([4]; SAD 3 mg (n = 6)): 0 n
- Severe AEs ([4]; SAD 3 mg (n = 6)): 0 n
- AEs ([4]; SAD 10 mg (n = 6)): 0 n
- AEs leading to study drug dose reduction or interruption ([4]; SAD 10 mg (n = 6)): 0 n
- Participants with AEs ([4]; SAD 10 mg (n = 6)): 0 n (%)
- Participants with TEAEs: Alanine aminotransferase increased ([4]; SAD 10 mg (n = 6)): 0 n (%)
- Participants with TEAEs: Aspartate aminotransferase increased ([4]; SAD 10 mg (n = 6)): 0 n (%)
- Participants with TEAEs: Edema ([4]; SAD 10 mg (n = 6)): 0 n (%)
- Participants with TEAEs: Face edema ([4]; SAD 10 mg (n = 6)): 0 n (%)
- Participants with TEAEs: Gastrointestinal disorders (SOC) ([4]; SAD 10 mg (n = 6)): 0 n (%)
- Participants with TEAEs: General disorders and administration site conditions (SOC) ([4]; SAD 10 mg (n = 6)): 0 n (%)
- Participants with TEAEs: Headache ([4]; SAD 10 mg (n = 6)): 0 n (%)
- Participants with TEAEs: Injury, poisoning, and procedural complications (SOC) ([4]; SAD 10 mg (n = 6)): 0 n (%)
- Participants with TEAEs: Investigations (SOC) ([4]; SAD 10 mg (n = 6)): 0 n (%)
- Participants with TEAEs: Nausea ([4]; SAD 10 mg (n = 6)): 0 n (%)
- Participants with TEAEs: Nervous system disorders (SOC) ([4]; SAD 10 mg (n = 6)): 0 n (%)
- Participants with TEAEs: Periorbital hematoma ([4]; SAD 10 mg (n = 6)): 0 n (%)
- Participants with TEAEs: Periorbital hemorrhage ([4]; SAD 10 mg (n = 6)): 0 n (%)
- Participants with TEAEs: Peripheral swelling ([4]; SAD 10 mg (n = 6)): 0 n (%)
- Participants with TEAEs: Pruritus ([4]; SAD 10 mg (n = 6)): 0 n (%)
- Participants with TEAEs: Rash ([4]; SAD 10 mg (n = 6)): 0 n (%)
- Participants with TEAEs: Skin and subcutaneous tissue disorders (SOC) ([4]; SAD 10 mg (n = 6)): 0 n (%)
- Participants with TEAEs: Urticaria ([4]; SAD 10 mg (n = 6)): 0 n (%)
- SAEs ([4]; SAD 10 mg (n = 6)): 0 n
- Severe AEs ([4]; SAD 10 mg (n = 6)): 0 n
- AEs ([4]; SAD 30 mg (n = 8)): 0 n
- AEs leading to study drug dose reduction or interruption ([4]; SAD 30 mg (n = 8)): 0 n
- Participants with AEs ([4]; SAD 30 mg (n = 8)): 0 n (%)
- Participants with TEAEs: Alanine aminotransferase increased ([4]; SAD 30 mg (n = 8)): 0 n (%)
- Participants with TEAEs: Aspartate aminotransferase increased ([4]; SAD 30 mg (n = 8)): 0 n (%)
- Participants with TEAEs: Edema ([4]; SAD 30 mg (n = 8)): 0 n (%)
- Participants with TEAEs: Face edema ([4]; SAD 30 mg (n = 8)): 0 n (%)
- Participants with TEAEs: Gastrointestinal disorders (SOC) ([4]; SAD 30 mg (n = 8)): 0 n (%)
- Participants with TEAEs: General disorders and administration site conditions (SOC) ([4]; SAD 30 mg (n = 8)): 0 n (%)
- Participants with TEAEs: Headache ([4]; SAD 30 mg (n = 8)): 0 n (%)
- Participants with TEAEs: Injury, poisoning, and procedural complications (SOC) ([4]; SAD 30 mg (n = 8)): 0 n (%)
- Participants with TEAEs: Investigations (SOC) ([4]; SAD 30 mg (n = 8)): 0 n (%)
- Participants with TEAEs: Nausea ([4]; SAD 30 mg (n = 8)): 0 n (%)
- Participants with TEAEs: Nervous system disorders (SOC) ([4]; SAD 30 mg (n = 8)): 0 n (%)
- Participants with TEAEs: Periorbital hematoma ([4]; SAD 30 mg (n = 8)): 0 n (%)
- Participants with TEAEs: Periorbital hemorrhage ([4]; SAD 30 mg (n = 8)): 0 n (%)
- Participants with TEAEs: Peripheral swelling ([4]; SAD 30 mg (n = 8)): 0 n (%)
- Participants with TEAEs: Pruritus ([4]; SAD 30 mg (n = 8)): 0 n (%)
- Participants with TEAEs: Rash ([4]; SAD 30 mg (n = 8)): 0 n (%)
- Participants with TEAEs: Skin and subcutaneous tissue disorders (SOC) ([4]; SAD 30 mg (n = 8)): 0 n (%)
- Participants with TEAEs: Urticaria ([4]; SAD 30 mg (n = 8)): 0 n (%)
- SAEs ([4]; SAD 30 mg (n = 8)): 0 n
- Severe AEs ([4]; SAD 30 mg (n = 8)): 0 n
- AEs ([4]; SAD 100 mg (n = 7)): 9 n
- AEs leading to study drug dose reduction or interruption ([4]; SAD 100 mg (n = 7)): 0 n
- Participants with AEs ([4]; SAD 100 mg (n = 7)): 1 (14.3) n (%)
- Participants with TEAEs: Alanine aminotransferase increased ([4]; SAD 100 mg (n = 7)): 0 n (%)
- Participants with TEAEs: Aspartate aminotransferase increased ([4]; SAD 100 mg (n = 7)): 0 n (%)

Source: article PMC7993274 (Clinical and Translational Science, 2020)
